# Test results taken from ChEMBL document CHEMBL3861962 (Eur J Med Chem, 2016).
# Legend:
# [1] = target: T1, Endothelin receptor type B (Homo sapiens) (UniProt P24530); experiment: Agonist activity at human recombinant ETB receptor expressed in CHOK1 cells assessed as induction of Ca2+ mobilization at 1 nM by fluorimetric method relative to control; type: functional, cell-based; conditions: CHO-K1
# T1 sequence (whole entry): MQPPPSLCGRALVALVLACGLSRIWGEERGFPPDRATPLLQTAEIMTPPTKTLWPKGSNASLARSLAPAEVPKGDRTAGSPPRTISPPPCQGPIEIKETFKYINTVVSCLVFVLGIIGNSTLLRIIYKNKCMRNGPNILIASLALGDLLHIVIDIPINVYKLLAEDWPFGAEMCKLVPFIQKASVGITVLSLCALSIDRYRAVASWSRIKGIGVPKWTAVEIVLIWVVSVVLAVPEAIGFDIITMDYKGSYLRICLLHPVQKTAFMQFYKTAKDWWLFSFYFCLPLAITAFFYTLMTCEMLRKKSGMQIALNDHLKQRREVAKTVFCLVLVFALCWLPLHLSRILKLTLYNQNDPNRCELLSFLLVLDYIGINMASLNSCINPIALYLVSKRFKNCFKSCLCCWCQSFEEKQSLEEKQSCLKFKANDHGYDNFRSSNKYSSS
# Outline: (§1)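 ETB functional assay run by Cerep in human recombinant CHO-k1 cells at 22 °C with fluorimetric read-out. Test solutions were 1, 10, 100 and 1000 nM. Agonist response is given as % of the control response to 100 nM endothelin-1. For antagonist mode, inhibition is given as % of the control endothelin-1 agonist response, with BQ-788 as reference antagonist.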
# [2] = target: T1, Endothelin receptor type B (Homo sapiens); experiment: Antagonist activity at human recombinant ETB expressed in CHOK1 cells assessed as inhibition of endothelin-1-mediated Ca2+ mobilization at 100 nM by fluorimetric method relative to control; type: functional, cell-based; conditions: CHO-K1; outline: as §1
# [3] = target: T1, Endothelin receptor type B (Homo sapiens); experiment: Antagonist activity at human recombinant ETB expressed in CHOK1 cells assessed as inhibition of endothelin-1-mediated Ca2+ mobilization at 10 nM by fluorimetric method relative to control; type: functional, cell-based; conditions: CHO-K1; outline: as §1
# [4] = target: T2, Endothelin-1 receptor (Homo sapiens) (UniProt P25101); experiment: Antagonist activity at ETA receptor in human SKNMC cells assessed as inhibition of endothelin-1-mediated Ca2+ mobilization at 1 nM by fluorimetric method relative to control; type: functional, cell-based; conditions: SK-N-MC
# T2 sequence (whole entry): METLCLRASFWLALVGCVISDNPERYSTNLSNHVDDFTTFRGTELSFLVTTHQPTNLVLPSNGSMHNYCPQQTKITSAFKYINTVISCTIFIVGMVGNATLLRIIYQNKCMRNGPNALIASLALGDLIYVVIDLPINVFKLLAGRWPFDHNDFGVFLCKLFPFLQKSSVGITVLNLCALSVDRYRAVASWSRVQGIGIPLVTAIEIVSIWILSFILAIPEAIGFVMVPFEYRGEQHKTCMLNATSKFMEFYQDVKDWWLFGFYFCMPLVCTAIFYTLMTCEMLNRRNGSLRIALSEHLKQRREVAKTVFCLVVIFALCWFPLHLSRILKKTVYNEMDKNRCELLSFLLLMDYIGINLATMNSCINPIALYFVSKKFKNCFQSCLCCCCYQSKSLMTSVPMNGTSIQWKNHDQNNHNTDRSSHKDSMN
# Outline: as §1, with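 “ETA” for “ETB”, “neuroblastoma SK-N-MC” for “recombinant CHO-k1”, “BQ-123” for “BQ-788”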
# [5] = target: T2, Endothelin-1 receptor (Homo sapiens); experiment: Antagonist activity at ETA receptor in human SKNMC cells assessed as inhibition of endothelin-1-mediated Ca2+ mobilization at 10 nM by fluorimetric method relative to control; type: functional, cell-based; conditions: SK-N-MC
# Outline: as §1, with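 “ETA” for “ETB”, “neuroblastoma SK-N-MC” for “recombinant CHO-k1”, “BQ-123” for “BQ-788”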
# [6] = target: T2, Endothelin-1 receptor (Homo sapiens); experiment: Antagonist activity at ETA receptor in human SKNMC cells assessed as inhibition of endothelin-1-mediated Ca2+ mobilization at 100 nM by fluorimetric method relative to control; type: functional, cell-based; conditions: SK-N-MC
# Outline: as §1, with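 “ETA” for “ETB”, “neuroblastoma SK-N-MC” for “recombinant CHO-k1”, “BQ-123” for “BQ-788”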
# [7] = Retention time of the compound; type: physicochemical
# [8] = target: T2, Endothelin-1 receptor (Homo sapiens); experiment: Agonist activity at ETA receptor in human SKNMC cells assessed as induction of Ca2+ mobilization at 10 nM by fluorimetric method relative to control; type: functional, cell-based; conditions: SK-N-MC
# Outline: as §1, with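 “ETA” for “ETB”, “neuroblastoma SK-N-MC” for “recombinant CHO-k1”, “BQ-123” for “BQ-788”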
# Cytochrome P450 2C9 = Cytochrome P450 2C9 (Homo sapiens, UniProt P11712); experiment: Drug metabolism assessed as human recombinant CYP2C9-mediated metabolite formation by measuring parent compound remaining at 5 uM in presence of NADPH after 30 mins by LC-MS/MS analysis; type: ADME; conditions: recombinant enzyme, 0.5 h
# Outline: (§2)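 Substrate at 5 μM final in 100 mM potassium phosphate, pH 7.4, incubated with human liver microsomes or baculovirus-expressed recombinant CYP3A4, 2D6 or 2C9. Reaction started with 1 mM NADPH and run 0, 15 and 30 min at 37 °C. Stopped with ice-cold acetonitrile containing labetalol internal standard, then centrifuged. Supernatant analysed by LC-MS/MS on a C18 column at 40 °C. Blank was enzyme without substrate.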
# [9] = Metabolic stability in human liver microsomes assessed as parent compound remaining at 5 uM in presence of NADPH after 30 mins by LC-MS/MS analysis; type: ADME; conditions: read-out: Stability
# Outline: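 Pooled human liver microsomes in 100 mM potassium phosphate, pH 7.4, with test compound at 5 μM final. Reaction started with 1 mM NADPH (final) and run at 37 °C in a shaking water bath for 0, 15 and 30 min. Stopped with an equal volume of ice-cold acetonitrile containing 0.6 μM labetalol as internal standard. Protein was spun out and the supernatant analysed by LC-MS/MS. Blank had no compound.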
# [10] = target: T1, Endothelin receptor type B (Homo sapiens); experiment: Antagonist activity at human recombinant ETB expressed in CHOK1 cells assessed as inhibition of endothelin-1-mediated Ca2+ mobilization at 1 nM by fluorimetric method relative to control; type: functional, cell-based; conditions: CHO-K1; outline: as §1
# [11] = target: T2, Endothelin-1 receptor (Homo sapiens); experiment: Agonist activity at ETA receptor in human SKNMC cells assessed as induction of Ca2+ mobilization at 1 nM by fluorimetric method relative to control; type: functional, cell-based; conditions: SK-N-MC
# Outline: as §1, with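 “ETA” for “ETB”, “neuroblastoma SK-N-MC” for “recombinant CHO-k1”, “BQ-123” for “BQ-788”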
# Cytochrome P450 2D6 = Cytochrome P450 2D6 (Homo sapiens, UniProt P10635); experiment: Drug metabolism assessed as human recombinant CYP2D6-mediated metabolite formation by measuring parent compound remaining at 5 uM in presence of NADPH after 30 mins by LC-MS/MS analysis; type: ADME; conditions: recombinant enzyme, 0.5 h; outline: as §2
# Endothelin-1 receptor = target: T3, Endothelin-1 receptor (Homo sapiens, UniProt P25101); experiment: Antagonist activity at ETA receptor in human SKNMC cells assessed as inhibition of endothelin-1-induced Ca2+ mobilization by fluorimetric method
# T3 sequence (P25101 whole entry): T2 sequence (whole entry)
# [12] = target: T2, Endothelin-1 receptor (Homo sapiens); experiment: Agonist activity at ETA receptor in human SKNMC cells assessed as induction of Ca2+ mobilization at 100 nM by fluorimetric method relative to control; type: functional, cell-based; conditions: SK-N-MC
# Outline: as §1, with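 “ETA” for “ETB”, “neuroblastoma SK-N-MC” for “recombinant CHO-k1”, “BQ-123” for “BQ-788”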
# [13] = Cytotoxicity against CHOK1 cells assessed as decrease in cell viability after 24 hrs by MTT assay; type: toxicity, cell-based, Cricetulus griseus; conditions: Chinese hamster, CHO-K1 cells
# Outline: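 CHO-k1 cells grown in phenol-red-free DMEM/F-12 with 10% FBS, seeded at 20,000 cells/well and allowed to attach overnight. Exposure was 24 h to 0.1–200 μM, with DMSO as vehicle control. MTT at 1 mg/mL for 3 h at 37 °C, formazan dissolved in DMSO, absorbance read at 570 nm. Data given as % OD of vehicle control; IC50 taken from dose–response curve fits.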
# Sequence of Cytochrome P450 2D6 (P10635 whole entry): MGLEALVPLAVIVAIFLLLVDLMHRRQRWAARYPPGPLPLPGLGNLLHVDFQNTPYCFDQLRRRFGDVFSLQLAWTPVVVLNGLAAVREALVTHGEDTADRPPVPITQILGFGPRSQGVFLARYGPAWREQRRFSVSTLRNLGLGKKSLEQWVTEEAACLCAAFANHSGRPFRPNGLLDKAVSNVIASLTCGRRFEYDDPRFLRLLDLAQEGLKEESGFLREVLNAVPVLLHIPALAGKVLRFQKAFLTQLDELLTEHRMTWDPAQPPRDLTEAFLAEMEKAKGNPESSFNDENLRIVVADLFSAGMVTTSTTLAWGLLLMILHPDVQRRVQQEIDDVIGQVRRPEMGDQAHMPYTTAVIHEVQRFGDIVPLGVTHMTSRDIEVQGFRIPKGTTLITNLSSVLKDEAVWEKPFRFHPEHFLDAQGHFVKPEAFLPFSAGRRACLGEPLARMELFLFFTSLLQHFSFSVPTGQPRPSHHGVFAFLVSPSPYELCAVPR
# Sequence of Cytochrome P450 2C9 (P11712 whole entry): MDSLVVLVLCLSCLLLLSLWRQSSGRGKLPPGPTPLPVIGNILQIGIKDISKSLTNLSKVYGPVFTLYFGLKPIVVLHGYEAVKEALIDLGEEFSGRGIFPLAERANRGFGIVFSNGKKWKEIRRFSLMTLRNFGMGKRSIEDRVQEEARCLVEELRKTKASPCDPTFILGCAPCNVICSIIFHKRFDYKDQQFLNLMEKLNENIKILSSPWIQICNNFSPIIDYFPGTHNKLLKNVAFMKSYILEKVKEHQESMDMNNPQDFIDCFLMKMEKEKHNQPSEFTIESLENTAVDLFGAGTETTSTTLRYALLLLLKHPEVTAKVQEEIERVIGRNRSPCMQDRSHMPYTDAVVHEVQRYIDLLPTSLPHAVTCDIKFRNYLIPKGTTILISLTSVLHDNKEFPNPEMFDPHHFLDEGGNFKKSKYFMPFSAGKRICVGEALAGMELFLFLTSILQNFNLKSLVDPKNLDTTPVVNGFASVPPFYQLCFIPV
Activity [1] [%],inhibition [2] [%],inhibition [3] [%],inhibition [4] [%],inhibition [5] [%],inhibition [6] [%],Retention_time [7] [min],Activity [8] [%],Stability (Cytochrome P450 2C9) [%],"remaining at 0.5 h, 5 µM [9] [%]",inhibition [10] [%],Activity [11] [%],Stability (Cytochrome P450 2D6) [%],IC50 (Endothelin-1 receptor) [µM],Activity [12] [%],SMILES,IC50 at 24 h [13] [µM]
0,11,5,-1,13,26,5.48,0,100,73.9,4,0,> 99,693,0,COc1ccccc1Oc1c(NS(=O)(=O)c2ccc(C(OC)(C(F)(F)F)C(F)(F)F)cc2)nc(-c2ncccn2)nc1OCCO,153
0,8,16,-5,20,55,5.6,-1,100,99,-5,0,> 99,0.0754,-1,COc1ccccc1Oc1c(NS(=O)(=O)c2ccc(C(F)(C(F)(F)F)C(F)(F)F)cc2)nc(-c2ncccn2)nc1OCCO,159
